Data reported in paper PMC6896334 (Cell reports, 2019).
“And” between values parts separate entries of the source, which are not always exact repeats. Equal entries are not always repeated.

Key:
[1] = system: 4T1 cells; assay: 4T1 cell-based IC50; details: Mus musculus, 4T1, 24 h
Method in brief: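 4T1 cells exposed to 0–20 µM test compound for 24 h. Whole-cell lysates were immunoblotted for Id1. Band intensities were read on 700/800 nm infrared channels, blank-subtracted and normalised to tubulin, and IC50 was taken from these blots.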

[2] = target: T1, Id3 (Mus musculus, UniProt P41133); assay: Circular dichroism; type: binding
T1 sequence (P41133 1-119): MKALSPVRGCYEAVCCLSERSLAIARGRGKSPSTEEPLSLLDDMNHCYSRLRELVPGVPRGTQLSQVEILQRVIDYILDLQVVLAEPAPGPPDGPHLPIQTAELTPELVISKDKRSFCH

[3] = Pharmacokinetics in serum after i.p. injection; type: in vivo, mouse; details: for mean maximum serum concentration: mice
Method in brief: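 Eight-week-old male BALB/c mice received a single i.p. dose of 30, 50 or 100 mg/kg in 70% DMSO, with another group given 100 mg/kg in 100% DMSO (n = 3 per group). Blood was drawn at 30 min, 1, 3, 6 and 24 h. […] was quantified by a validated LC-MS protocol.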

[4] = target: T2, Id1 (Mus musculus, UniProt P20067); assay: Circular dichroism; type: binding; details: AGX51 0–50 μM; AGXA 0–110 μM in DMSO
T2 sequence (P20067 1-148 isoform P20067-2): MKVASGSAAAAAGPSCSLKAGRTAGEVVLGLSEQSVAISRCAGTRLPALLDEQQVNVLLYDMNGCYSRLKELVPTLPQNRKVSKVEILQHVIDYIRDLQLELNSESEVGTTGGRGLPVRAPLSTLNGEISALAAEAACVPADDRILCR

[5] = target: T3, Id1 crystals (Mus musculus, UniProt P20067); assay: Exposure of Id1 crystals to compound; details: DMSO alone had no such effect
T3 sequence (P20067 51-104): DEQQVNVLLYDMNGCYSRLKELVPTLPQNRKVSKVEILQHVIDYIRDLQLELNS
Method in brief: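 Mouse Id1 (residues 51–104) crystals grown by hanging-drop vapour diffusion at 4°C. Protein at 2.8 mg/mL (20 mM Tris pH 8.0, 0.25 M NaCl, 5 mM DTT) was mixed 1:1 with reservoir of 0.1 M sodium citrate pH 6.5, 0.2 M magnesium acetate and 10% PEG8000.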

[6] = system: HCT116 cells; assay: HCT116 cell cycle analysis; type: cell-based, human; details: HCT116, 40 μM, 4-24 hours
Method in brief: (§1)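 Cells exposed to test compound or DMSO, then trypsinised, PBS-washed and fixed in 70% ethanol at −20°C. After centrifugation and PBS wash, cells were stained in PI/RNase buffer for 15 min at room temperature. DNA content was analysed by flow cytometry.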

[7] = system: HCT116 cells; assay: HCT116 cell viability; type: cell-based, human
Method in brief: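 MTT viability: cells seeded at 5000/well and left overnight, then exposed to the test compound for 24 h. MTT (5 mg/mL) was added for 4 h, medium removed and formazan dissolved in DMSO. Absorbance was read at 570 nm.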

[8] = target: T4, E47 (Homo sapiens, UniProt P15923); assay: Circular dichroism; type: binding; details: AGX51 0, 10, 20, 50 μM
T4 sequence (P15923 1-651 isoform P15923-2): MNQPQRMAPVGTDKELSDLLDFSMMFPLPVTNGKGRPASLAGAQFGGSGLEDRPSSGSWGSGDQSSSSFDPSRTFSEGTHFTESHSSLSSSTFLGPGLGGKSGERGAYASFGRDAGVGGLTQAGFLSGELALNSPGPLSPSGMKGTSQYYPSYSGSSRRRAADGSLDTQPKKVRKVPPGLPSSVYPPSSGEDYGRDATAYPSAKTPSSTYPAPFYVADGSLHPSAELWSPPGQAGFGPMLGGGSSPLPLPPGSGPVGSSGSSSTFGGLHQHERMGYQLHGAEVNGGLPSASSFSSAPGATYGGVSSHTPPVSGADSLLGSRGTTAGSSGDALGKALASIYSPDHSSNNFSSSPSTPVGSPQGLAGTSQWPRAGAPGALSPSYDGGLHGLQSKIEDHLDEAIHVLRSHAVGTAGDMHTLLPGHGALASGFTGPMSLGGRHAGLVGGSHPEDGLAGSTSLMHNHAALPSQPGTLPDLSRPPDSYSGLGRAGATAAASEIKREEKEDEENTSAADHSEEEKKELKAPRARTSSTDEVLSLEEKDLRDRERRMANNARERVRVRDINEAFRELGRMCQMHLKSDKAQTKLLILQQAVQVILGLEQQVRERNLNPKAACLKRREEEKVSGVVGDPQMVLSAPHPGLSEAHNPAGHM

[9] = system: HUVECs; assay: HUVEC cell cycle analysis; type: cell-based, human; details: 20 μM, 24 h
Method in brief: as §1

[10] = system: Cyclin D1; assay: Western blot for Cyclin D1 in HUVECs; type: cell-based, human; details: 0–40 μM, 24 h
Method in brief: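 HUVECs treated with 0–40 µM test compound for 24 h. Whole-cell lysates were immunoblotted for the target protein. Infrared band intensities were blank-subtracted and normalised to tubulin.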

[11] = target: T5, NanoLuc luciferase ID1 fusion protein (Homo sapiens, UniProt P41134); assay: NanoBRET target engagement assay in permeabilized 293T cells; type: binding; details: 2 μM AGX51 tracer, 0–60 μM competitor, 50 μg/mL digitonin
T5 sequence (P41134 1-155): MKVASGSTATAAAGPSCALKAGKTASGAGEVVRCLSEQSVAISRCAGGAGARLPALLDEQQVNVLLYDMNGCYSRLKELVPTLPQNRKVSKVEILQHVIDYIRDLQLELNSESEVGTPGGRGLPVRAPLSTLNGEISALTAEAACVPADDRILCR
Method in brief: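 293T cells transfected with an N-terminal NanoLuc–ID1 fusion construct and plated 24 h later. Cells received 2 µM fluorescent tracer plus 0–60 µM competitor, then were permeabilised with digitonin (50 µg/mL). NanoBRET Nano-Glo substrate was added and the BRET ratio read, following the kit protocol for intracellular target engagement.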

[12] = system: E protein binding; assay: EMSA on whole cell lysates from HCT116 cells; type: cell-based, human; details: HCT116, 40 μM, 24 h
[13] = system: choroidal neovascularization; assay: Laser-induced choroidal neovascularization; type: in vivo, mouse
Method in brief: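 Female C57BL/6 mice aged 4–6 weeks had laser rupture of Bruch's membrane at three sites per eye. Test compounds (1 or 5 µg) or DMSO were given intravitreally. At day 14, choroidal flat mounts were stained with FITC-Griffonia simplicifolia lectin, and CNV area was measured by fluorescence image analysis by an observer masked to group.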

Q: Which results are given for CCC(=O)N(CCC(c1ccc2c(c1)OCO2)c1ccccc1OC)Cc1ccccc1 (stereo not shown) [AGX51, N-(3-(benzo[d][1,3]dioxol-5-yl)-3-(2-methoxyphenyl)propyl)-N-benzylpropionamide]?
A: IC50 [1]: 26.7 µM; effect on Id3 secondary structure (CD) [2]: small but reproducible effect; half-life ([3]; male, BALB/c, mouse, serum, ip): ~3 h; mean maximum serum concentration ([3]; i.p. 30 mg/kg in 70% DMSO, 30 mg/kg): 1.1 μg/mL and 2.7 μM; mean maximum serum concentration ([3]; i.p. 50 mg/kg in 70% DMSO, 50 mg/kg): 1.6 μg/mL and 4 μM; mean maximum serum concentration ([3]; i.p. 100 mg/kg in 70% DMSO, compared with lower doses): not increased further; effect on Id1 secondary structure (CD spectra) [4]: significant alteration in the 2° structure of Id1; effect on Id1 crystals [5]: the crystals melted; cell cycle effect [6]: G0/G1 growth arrest; cell viability (MTT) ([7]; HCT116, 40 μM, 24 hours): reduced cell viability; IC50 ([7]; Homo sapiens, HCT-116, 24 h): 22.3 µM; interaction with E47 (CD) [8]: no evidence of an interaction; cell cycle effect [9]: G0/G1 growth arrest; Cyclin D1 levels [10]: reduction in Cyclin D1 levels; competition with the AGX51 tracer (BRET ratio) [11]: able to compete the AGX51 tracer; E protein binding in cell lysates [12]: small increase in E protein binding; area of CNV ([13]; intravitreal 5 μg on days 1 and 7, day 14, p < 0.05): effective at significantly reducing CNV; area of CNV ([13]; twice-daily i.p. injections ~30 mg/kg (500 μg), 14 days, vs vehicle, p < 0.05): significantly reduced CNV; area of CNV ([13]; two intravitreal injections of 10 μg 1 week apart, day 14, vs vehicle, p < 0.05): significantly suppressed CNV
